# TRPC4 PAM: allosteric potentiators of mouse TRPC4 channel | HEK293 TRPC4beta/mu-opioid, DAMGO EC20, Fluo-4 Ca2+ flux; hits give high values | actives 0.42% (n = 310,000) | B-score at 10 µM;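 active means B-score of calcium response area above 5 SD of library B-scores, with initial fluorescence ratio within 5 SD of library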;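 further: B-score of integrated fluorescence ratio over time as area under calcium response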
# TRPC6 act: mouse TRPC6 channel activation; Q61143; HEK293-TRPC6 membrane potential dye fluorescence; hits give high values; B-score at 10 µM; actives 0.13% (n = 310,000);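 active means B-score of the integrated fluorescence ratio above library mean plus 3 SD, and starting fluorescence ratio within library mean plus 5 SD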;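 further: higher score means more depolarization so channel activation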
# TRPC4 agonist: activators of mouse TRPC4 channel | Q9QUQ5 | HEK293 TRPC4beta/mu-opioid, Fluo4 calcium fluorescence; hits give high values | B-score at 10 µM | actives 0.49% (n = 310,000) | AID 2237;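 active means B-score above 5 SD of library B-scores, and initial fluorescence ratio not above library mean plus 5 SD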;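 further: positive B-score marks a calcium rise read as TRPC4 activation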
#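 Technique: kinetic Fluo4 calcium fluorescence; Test system: TRPC4beta and mu-opioid receptor HEK293 stable cells; Measure: B-scored integrated calcium fluorescence ratio; Benchmarks: low control buffer alone, high control maximal DAMGO; Schedule: 45 min room-temperature Fluo4 loading, 110 s read.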
# TRPC6 inhibitor: mouse TRPC6 channel inhibition. B-score at 10 µM. actives 1.1% (n = 310,000). HEK293-TRPC6, membrane potential dye, ACh-evoked depolarization; hits give low values;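 active means B-score under library mean minus 3 SD, initial fluorescence not abnormally high, positive integrated signal ratio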;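 further: B-score derived from integrated fluorescence ratio over the kinetic read; more negative B-score means stronger inhibition of depolarization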
# TRPC4 block: TRPC4 (mouse) channel inhibition. AID 2247. actives 0.39% (n = 300,000). HEK293 TRPC4beta/mu-opioid, DAMGO-evoked Fluo4 calcium flux; hits give low values. B-score at 10 µM. Q9QUQ5;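 active means B-score over 3 SD under the library average, no early fluorescence shift, positive overall ratio signal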
#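 Assay system: Stable TRPC4beta/mu-opioid receptor HEK293 cells | Reagent: DAMGO in two steps, submaximal then maximal | Compound dosing: Single concentration per test compound | Signal: Fluo4 Ca2+ flux fluorescence | Evaluation: Per-well B score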
# TRPC4 spec 2: second check of whether TRPC6 inhibitors also affect mouse TRPC4. shares compounds with TRPC6 inhibitor. HEK293 TRPC4/MOR, membrane potential dye fluorescence; channel activated by saturating DAMGO dose. inhibition, % at 10 µM. actives 42% (n = 920);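 active means compounds whose fluorescence signal differed from control wells by over 3 SD, either direction, in both duplicate plates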
# TRPC4 spec: mouse TRPC4 off-target activity of TRPC6 inhibitors; AID 2777; actives 61% (n = 920); shares compounds with TRPC6 inhibitor; HEK293 TRPC4/mu-opioid, membrane potential fluorescence; activity change, negative = inhibition, % at 10 µM;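 active means rise or fall in signal beyond 3 SD of buffer-only wells in both replicate plates, either sign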;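 further: integrated kinetic ratio of fluorescence range over baseline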
# HEK293 MPD ctr 2-1: parental HEK293 nonspecific activity of TRPC6 inhibitors, second screen | shares compounds with TRPC6 inhibitor | parental HEK293 membrane potential dye fluorescence; maximal acetylcholine challenge after compound addition | signal change vs control, % at 10 µM | actives 31% (n = 920) | AID 2779;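 active means membrane potential signal moving either way by over 3 SD of the maximum-effect control, in both duplicate plates, meaning non-specific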
# HEK293 MPD ctr-1: parental HEK293 nonspecific activity of TRPC6 inhibitors; shares compounds with TRPC6 inhibitor; parental HEK293 membrane potential dye fluorescence; membrane potential signal change, % at 10 µM; actives 60% (n = 920); AID 2780;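 active means membrane potential signal shifting up or down by more than 3 SD of buffer-only wells, on both duplicate plates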
# HEK293 MPD ctr-2: checks TRPC6 modulator effects in parental HEK293 cells; membrane potential signal change, % at 10 µM; shares compounds with TRPC6 inhibitor; actives 51% (n = 2,400); membrane potential dye fluorescence;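 active means membrane potential signal moves up or down beyond 5 SD from buffer-only wells, on both duplicate plates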
# HEK293 MPD ctr 2-2: second check of TRPC6 modulator effects in parental HEK293 cells. shares compounds with TRPC6 inhibitor. membrane potential dye fluorescence; after compound, maximal acetylcholine stimulation. inhibition, % at 10 µM. actives 14% (n = 2,400). AID 488926;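 active means membrane potential signal drops by more than 5 SD from the mean control signal, in both duplicate plates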;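 further: plate controls were acetylcholine ECmax control wells for no effect and buffer only wells for full effect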
# TRPC4 ctr mod: tests whether TRPC6 modulators also affect mouse TRPC4 | shares compounds with TRPC6 inhibitor | HEK293 TRPC4/mu-opioid, membrane potential fluorescence | percent change from control (negative = decrease, positive = increase), % at 10 µM | actives 69% (n = 2,400) | AID 488927;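 active means membrane potential signal moved up or down beyond 5 SD of buffer control wells, in both duplicate plates, actives on both sides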;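 further: plate controls were assay buffer wells for no effect and DAMGO maximal-effect wells for full effect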
# TRPC4/MOR inh 2: second check of whether TRPC6 modulators also affect mouse TRPC4. shares compounds with TRPC6 inhibitor. HEK293 TRPC4/mu-opioid, membrane potential dye fluorescence; stimulated with maximal-effect DAMGO. inhibition, % at 10 µM. actives 55% (n = 2,400). AID 488928;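 active means drop in membrane potential signal beyond 5 SD of the control wells in both duplicate plates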;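 further: TRPC4 counter screen for TRPC6 hits run under conditions tuned for TRPC6 not TRPC4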
# TRPC6 block conf: mouse TRPC6 inhibitor confirmation | shares compounds with TRPC6 inhibitor | HEK293-TRPC6, membrane potential dye, ACh-evoked depolarization | inhibition, % at 10 µM | actives 43% (n = 3,300) | AID 488960;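 active means fluorescence ratio falls more than 5 SD below the full-stimulation control mean, in both duplicate runs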;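 further: integrated fluorescence ratio of peak minus minimum over baseline after agonist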
# TRPC6 act confirm: mouse TRPC6 activator confirmation | shares compounds with TRPC6 inhibitor | HEK293-TRPC6 membrane potential dye fluorescence, FDSS | activation, % at 10 µM | actives 11% (n = 2,800) | AID 488961;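 active means ratio signal rise beyond 5 SD above unstimulated control wells' mean, seen in both duplicate runs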;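 further: plate controls were buffer EC0 wells for no effect and acetylcholine ECmax response for full effect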
# The depositor's hits bear a star; i = inactive; . = no result shown. A selection: hits, their analogues and other compounds. The true share with any hit is near 2.3%.
SMILES,TRPC4 PAM,TRPC6 act,TRPC4 agonist,TRPC6 inhibitor,TRPC4 block,HEK293 MPD ctr-2,HEK293 MPD ctr 2-2,TRPC4 ctr mod,TRPC4/MOR inh 2,TRPC6 block conf,TRPC6 act confirm,others
Cc1ccc(CC(C(=O)O)C(C)C(=O)Nc2ccc(F)cc2)cc1 (stereo not given),i,i,i,i,i,.,.,.,.,.,.,
CCOc1cc(S(=O)(=O)N2CCN(C(=O)c3ccco3)CC2)ccc1F,22*,i,i,-5.7*,i,i,i,42%*,i,38%*,.,
O=C1C(Cl)=C(Nc2ccccc2)C(=O)c2ccccc21,i,i,i,i,i,.,.,.,.,.,.,
CC(C)(c1ccccc1)c1ccc(OCCCN2CCNCC2)cc1,i,i,i,-6.8*,i,.,.,.,.,i,i,TRPC4 spec 2=34%*;TRPC4 spec=i;HEK293 MPD ctr 2-1=i;HEK293 MPD ctr-1=2.3%*
CC1CCN(Cc2ccc(NC(=O)C3CCN(c4nnc(-n5cccc5)s4)CC3)cc2)CC1,i,i,i,-7.8*,i,.,.,.,.,i,i,TRPC4 spec 2=71%*;TRPC4 spec=i;HEK293 MPD ctr 2-1=i;HEK293 MPD ctr-1=i
Cc1ccc2cc(/C=N/Nc3nc4ccccc4[nH]3)c(Cl)nc2c1,i,i,i,i,i,.,.,.,.,.,.,
N=c1c2c(n(Cc3ccc(F)cc3)c3c1CCC3)CCCC2,i,i,i,-5.4*,i,-188%*,i,-30%*,30%*,i,i,
Cc1ccc(S(=O)(=O)N2CCC(C(=O)NCCCN3CCOCC3)CC2)cc1C,i,i,i,i,i,.,.,.,.,.,.,
CC(C)OC(=O)c1cccnc1SCc1cc(=O)n2ccccc2n1,i,i,i,-6*,i,i,i,i,i,i,.,
CCN(CC)CCN(C(=O)C1=COCCO1)c1nc2cc(C)cc(C)c2s1,i,i,i,-6.7*,i,.,.,.,.,i,i,TRPC4 spec 2=44%*;TRPC4 spec=i;HEK293 MPD ctr 2-1=i;HEK293 MPD ctr-1=0.6%*
CN(CCCNC(=O)c1cccn2c(=O)c3ccccc3nc12)Cc1ccccc1,i,i,i,-6.3*,i,-136%*,i,-32%*,62%*,46%*,i,
O=Cc1cc(N=Nc2cccc(C(=O)O)c2)ccc1O,i,i,i,i,i,.,.,.,.,.,.,

# High-throughput results: PubChem BioAssay, Johns Hopkins Ion Channel Center
